Laboratory results published in ChEMBL document CHEMBL5346935, “Novel O-benzylcinnamic acid derivative L26 treats acute lung injury in mice by MD-2” (Eur J Med Chem, 2023).
The source made the active and inactive calls. The rule behind the calls is not given here.

Legend:
[1] = (§1) Antiinflammatory activity in LPS-induced HEK-Blue hTLR4 cells assessed as reduction in alkaline phosphatase activity at 10 uM pretreated with compound for 0.5 hr followed by LPS induction and measured after 24 hrs; assay type: functional, Homo sapiens; parameters: scale not given: the % may be the effect or the level left; details: time 24.5 hrs
Procedure, shortened: (§2)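 HEK-Blue-TLR4 cells (2×10^4/well, DMEM with 10% FBS) were grown for 24 h, then pretreated with compound or DMSO for 0.5 h. LPS was added at 0.5 µg/mL for 24 h. Supernatant ALP activity was read at 405 nm with a kit. Values are mean ± SEM of three independent experiments.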

[2] = tested on: HEK-Blue hTLR4; test: as §1; assay type: functional; details: Homo sapiens, time 24.5 hrs; procedure, shortened: as §2
[3] = tested on: RAW264.7; test: Antiinflammatory activity in LPS-induced mouse RAW264.7 cells assessed as decrease in LPS-induced IL-6 secretion pretreated for 30 mins followed by LPS-induction and measured after 24 hrs by ELISA analysis; assay type: functional, cell-based
Procedure, shortened: (§3)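 RAW 264.7 macrophages were pretreated for 30 min with 1–10 µM compound or DMSO vehicle, then stimulated with LPS (0.5 µg/mL). After 24 h, supernatant IL-6 and TNF-α were measured by ELISA. Results are mean ± SEM of triplicates, expressed as percent of the LPS group, with Student's t-test.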

[4] = tested on: RAW264.7; test: Antiinflammatory activity in LPS-induced mouse RAW264.7 cells assessed as decrease in LPS-induced TNF-alpha secretion pretreated for 30 mins followed by LPS-induction and measured after 24 hrs by ELISA analysis; assay type: functional, cell-based; procedure, shortened: as §3
[5] = AUC (0 to t) in Sprague-Dawley rat at 10 mg/kg, po measured at 5 to 24 hrs by UPLC-MS/MS analysis; assay type: ADME, organism-based; parameters: dose 10 mg/kg, time upper 24 hrs, time lower 5 hrs, route po; details: in vivo
Procedure, shortened: (§4)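 Male SD rats (200 g ± 20 g, n = 6) were dosed orally by gavage at 10 mg/kg, suspended in CMC-Na with DMSO (<0.1%). Tail-vein blood was drawn at 5 min, 15 min, 30 min, 1, 2, 4, 6, 9, 12 and 24 h and centrifuged. Plasma supernatant was precipitated with an equal volume of acetonitrile and run on UPLC-MS/MS. Parameters came from a non-compartmental fit.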

[6] = AUC (0 to infinity) in Sprague-Dawley rat at 10 mg/kg, po measured at 5 to 24 hrs by UPLC-MS/MS analysis; assay type: ADME, organism-based; parameters: time lower 5 hrs, dose 10 mg/kg, time upper 24 hrs, route po; details: in vivo; procedure, shortened: as §4
[7] = Half life in Sprague-Dawley rat at 10 mg/kg, po measured at 5 to 24 hrs by UPLC-MS/MS analysis; assay type: ADME, organism-based; details: in vivo, time 5-24 hrs; procedure, shortened: as §4
[8] = Tmax in Sprague-Dawley rat at 10 mg/kg, po measured at 5 to 24 hrs by UPLC-MS/MS analysis; assay type: ADME, organism-based; details: in vivo, time 5-24 hrs; procedure, shortened: as §4
[9] = Cmax in Sprague-Dawley rat at 10 mg/kg, po measured at 5 to 24 hrs by UPLC-MS/MS analysis; assay type: ADME, organism-based; parameters: dose 10 mg/kg, time 5-24 hrs, route po; details: in vivo; procedure, shortened: as §4
[10] = tested on: RAW264.7; test: Binding affinity to MD-2 in mouse RAW264.7 cells assessed as reduction in LPS/MD-2/TLR4 polymers formation incubated for 12 hrs by immunoprecipitation assay; assay type: cell-based
[11] = tested on: Mus musculus; test: Antiinflammatory activity in LPS-induced C57BL/6 mouse acute lung injury model assessed as decrease in […] TNF-alpha mRNA expression level at 5 mg/kg, po administered every 12 hrs for 36 hrs followed by LPS-induction for 12 hrs and measured at 6 hrs post LPS challenge by q-RTPCR analysis; assay type: functional, organism-based; details: time 54.0 hrs
Procedure, shortened: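 C57BL/6 mice (8 per group) were gavaged with 5 mg/kg in 0.5% CMC-Na every 12 h for 36 h. LPS (5 mg/kg) was instilled intratracheally 12 h after the last dose. Mice were euthanized 6 h later and lung TNF-α mRNA was measured by real-time qRT-PCR.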

[12] = tested on: Mus musculus; test: Antiinflammatory activity in LPS-induced C57BL/6 mouse acute lung injury model assessed as decrease in total protein level at 5 mg/kg, po administered every 12 hrs for 36 hrs followed by LPS-induction for 12 hrs and measured at 6 hrs post LPS challenge; assay type: functional, organism-based; details: time 54.0 hrs
Procedure, shortened: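 Same C57BL/6 regimen: 5 mg/kg oral in 0.5% CMC-Na every 12 h for 36 h, then intratracheal LPS 5 mg/kg 12 h later, with sacrifice at 6 h. BALF was collected by rinsing the left lung with saline 4 times and centrifuged (1000 rpm, 4 °C, 10 min). Supernatant protein was measured by BCA assay.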

[13] = Toxicity in C57BL/6 mouse assessed as histopathological changes in lung at 5 mg/kg, po measured at 6 hrs by H and E staining analysis; assay type: organism-based; details: in vivo
Procedure, shortened: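 Lungs from C57BL/6 mice given 5 mg/kg orally every 12 h for 36 h, then intratracheal LPS 5 mg/kg and sacrificed 6 h later, were fixed in 4% PFA, paraffin-embedded and stained with H&E.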

[14] = tested on: Mus musculus; test: In vivo Inhibition of NF-kappaB signalling pathway in mouse C57BL/6 lung assessed as decrease in phosphorylated p65 level at 5 mg/kg, po measured for 6 hrs by Western blot analysis; assay type: functional, organism-based
Procedure, shortened: (§5)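 In the C57BL/6 ALI model (5 mg/kg oral every 12 h for 36 h, then intratracheal LPS 5 mg/kg, sacrifice at 6 h), lung tissue was lysed in RIPA buffer with PMSF and protein was quantified by Bradford. Samples were run on 10% SDS-PAGE and immunoblotted for p65, phospho-p65 and IκB, with GAPDH as reference.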

[15] = tested on: Mus musculus; test: In vivo Inhibition of NF-kappaB signalling pathway in mouse C57BL/6 lung assessed as upregulation of IkappaBalpha protein expression at 5 mg/kg, po measured for 6 hrs by Western blot analysis; assay type: functional, organism-based; procedure, shortened: as §5
[16] = Acute toxicity in ICR mouse assessed as pathological changes in heart at 1000 to 1500 mg/kg, IG measured after 10 days by H and E staining method; assay type: organism-based; details: in vivo, po, 240 h, dose 1000-1500 mg/kg, time 10 day
Procedure, shortened: (§6)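 ICR mice (27 g ± 1 g; n = 24 total) given a single oral gavage dose on day 1 in CMC-Na with DMSO (<0.1%), dosing solution 50 mg/mL. Untreated mice served as controls. After 10 days, mice were sacrificed under general anaesthesia. Heart, liver, lung, spleen and kidney were harvested for H&E pathology.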

[17] = Acute toxicity in ICR mouse assessed as pathological changes in liver at 1000 to 1500 mg/kg, IG measured after 10 days by H and E staining method; assay type: organism-based; details: in vivo, po, 240 h, dose 1000-1500 mg/kg, time 10 day; procedure, shortened: as §6
[18] = Acute toxicity in ICR mouse assessed as pathological changes in spleen at 1000 to 1500 mg/kg, IG measured after 10 days by H and E staining method; assay type: organism-based; details: in vivo, po, 240 h, dose 1000-1500 mg/kg, time 10 day; procedure, shortened: as §6
[19] = Acute toxicity in ICR mouse assessed as pathological changes in lung at 1000 to 1500 mg/kg, IG measured after 10 days by H and E staining method; assay type: organism-based; details: in vivo, po, 240 h, dose 1000-1500 mg/kg, time 10 day; procedure, shortened: as §6
[20] = Acute toxicity in ICR mouse assessed as pathological changes in kidney at 1000 to 1500 mg/kg, IG measured after 10 days by H and E staining method; assay type: organism-based; details: in vivo, po, 240 h, dose 1000-1500 mg/kg, time 10 day; procedure, shortened: as §6
[21] = species: Homo sapiens; test: Binding affinity to human recombinant MD-2 assessed as reduction in binding of LPS to MD-2 at 1 uM by ELISA analysis
[22] = tested on: Mus musculus; test: Antiinflammatory activity in LPS-induced C57BL/6 mouse acute lung injury model assessed as decrease in BALF ALP level at 5 mg/kg, po administered every 12 hrs for 36 hrs followed by LPS-induction for 12 hrs and measured at 6 hrs post LPS challenge by ELISA analysis; details: time 54.0 hrs

Which Activity [1] does the source give for `O=C(/C=C/c1ccc(OCc2c(Cl)cccc2Cl)cc1)Nc1nc2ccccc2[nH]1` here?
Its Activity is 19.64%.

Which Activity [1] does the source give for `Cc1ccc(COc2ccc(/C=C/C(=O)Nc3nc4ccccc4[nH]3)cc2)cc1` here?
Its Activity is 43.08%.

With `Cc1ccc(COc2ccc(/C=C/C(=O)Nc3nccs3)cc2)cc1` as the compound, how does the Activity [1] read?
The Activity was 15.31%.

For `COc1cccc(COc2ccc(/C=C/C(=O)Nc3nccs3)cc2)c1`, which Activity [2] is on record?
Its Activity is “inactive”.

With `COc1ccc(COc2ccc(/C=C/C(=O)Nc3nc4ccccc4s3)cc2)cc1` as the compound, how does the Activity [1] read?
The Activity was 16.39%.

For `O=C(/C=C/c1ccc(OCc2ccc(F)cc2)cc1)Nc1nccs1`, which Activity [1] is on record?
The Activity was 12.05%.

Which Activity [1] does the source give for `COc1cccc(COc2ccc(/C=C/C(=O)Nc3nc4ccccc4[nH]3)cc2)c1` here?
Its Activity is 64.3%.

What about the IC50 [3] of the same compound?
The IC50 was 2.58 µM.

What about the Activity ([3]; dose 1-10 µM, time 24.5 hrs) of the same compound?
Its Activity is “Dose-Dependent Effect”.

And the IC50 [4]?
The IC50 was 8.41 µM.

What about the Activity ([4]; dose 1-10 µM, time 24.5 hrs) of the same compound?
The Activity was “Dose-Dependent Effect”.

And the AUC(0-t) [5]?
The AUC(0-t) was 462 ng·h/mL.

And the AUC(0-inf) [6]?
The AUC(0-inf) was 465 ng·h/mL.

And the half-life [7]?
Its half-life is 4.25 h.

What about the Tmax [8] of the same compound?
The Tmax was 3.5 h.

And the Cmax [9]?
Its Cmax is 163 ng/mL.

And the Activity [10]?
Its Activity is “Active”.

What about the Activity [11] of the same compound?
The Activity was “Active”.

And the Activity [12]?
The Activity was “Active”.

What about the Activity [13] of the same compound?
The Activity was “Non-Toxic”.

And the inhibition [14]?
The inhibition was “Active”.

And the Activity [15]?
The Activity was “Active”.

What about the Activity [16] of the same compound?
Its Activity is “Non-Toxic”.

What about the Activity [17] of the same compound?
Its Activity is “Non-Toxic”.

And the Activity [18]?
Its Activity is “Non-Toxic”.

And the Activity [19]?
Its Activity is “Non-Toxic”.

And the Activity [20]?
Its Activity is “Non-Toxic”.

What about the Activity [21] of the same compound?
The Activity was “Active”.

And the Activity [22]?
The Activity was “Active”.

Which Activity [1] does the source give for `O=C(/C=C/c1ccc(OCc2ccc(F)cc2)cc1)Nc1nc2ccccc2s1` here?
The Activity was 12.84%.

With `O=C(/C=C/c1ccc(OCc2cccc(F)c2)cc1)Nc1nccs1` as the compound, how does the Activity [1] read?
The Activity was 7.66%.

For `COc1cccc(COc2ccc(/C=C/C(=O)Nc3nc4ccccc4s3)cc2)c1`, which Activity [1] is on record?
Its Activity is 14.12%.

Which Activity [1] does the source give for `CC(C)c1ccc(COc2ccc(/C=C/C(=O)Nc3nc4ccccc4s3)cc2)cc1` here?
The Activity was 14.04%.

Which Activity [1] does the source give for `O=C(/C=C/c1ccc(OCc2c(Cl)cccc2Cl)cc1)Nc1nc2ccccc2s1` here?
The Activity was 11.99%.

For `O=C(O)/C=C/c1ccccc1` [CINNAMIC ACID], which Activity [1] is on record?
The Activity was 9.51%.

For `Cc1ccc(COc2ccc(/C=C/C(=O)Nc3nc4ccccc4s3)cc2)cc1`, which Activity [2] is on record?
The Activity was “inactive”.

With `O=C(/C=C/c1ccc(OCc2ccc3ccccc3c2)cc1)Nc1nccs1` as the compound, how does the Activity [1] read?
Its Activity is 3.63%.

For `Cc1cccc(COc2ccc(/C=C/C(=O)Nc3nc4ccccc4s3)cc2)c1`, which Activity [1] is on record?
The Activity was 9.26%.

For `O=C(/C=C/c1ccc(OCc2cccc(Cl)c2)cc1)Nc1nc2ccccc2s1`, which Activity [2] is on record?
Its Activity is “inactive”.

For `O=C(/C=C/c1ccc(OCc2ccc(F)cc2)cc1)Nc1nc2ccccc2[nH]1`, which Activity [1] is on record?
The Activity was 29.65%.

For `COc1ccc(COc2ccc(/C=C/C(=O)Nc3nccs3)cc2)cc1`, which Activity [2] is on record?
Its Activity is “inactive”.

With `CC(C)c1ccc(COc2ccc(/C=C/C(=O)Nc3nccs3)cc2)cc1` as the compound, how does the Activity [2] read?
Its Activity is “inactive”.

With `Cc1cccc(COc2ccc(/C=C/C(=O)Nc3nccs3)cc2)c1` as the compound, how does the Activity [1] read?
Its Activity is 2.28%.

For `O=C(/C=C/c1ccc(OCc2cccc(Cl)c2)cc1)Nc1nccs1`, which Activity [2] is on record?
Its Activity is “inactive”.

For `O=C(/C=C/c1ccc(OCc2cccc(F)c2)cc1)Nc1nc2ccccc2s1`, which Activity [1] is on record?
The Activity was 19%.

Which Activity [1] does the source give for `O=C(/C=C/c1ccc(OCc2cccc(F)c2)cc1)Nc1nc2ccccc2[nH]1` here?
The Activity was 55.45%.

With `O=C(/C=C/c1ccc(OCc2c(Cl)cccc2Cl)cc1)Nc1nccs1` as the compound, how does the Activity [1] read?
The Activity was 8.16%.

Which Activity [1] does the source give for `O=C(/C=C/c1ccc(OCc2ccc3ccccc3c2)cc1)Nc1nc2ccccc2[nH]1` here?
Its Activity is 9.07%.

For `O=C(/C=C/c1ccc(OCc2ccc3ccccc3c2)cc1)Nc1nc2ccccc2s1`, which Activity [1] is on record?
Its Activity is 14.17%.

For `O=C(/C=C/c1ccc(OCc2cccc(Cl)c2)cc1)Nc1nc2ccccc2[nH]1`, which Activity [1] is on record?
The Activity was 41.13%.
